Experimental data reported in article PMC2877169 (Journal of medicinal chemistry, 2010).

What was measured:
[1] = target: rat protein farnesyltransferase (Rattus norvegicus, UniProt Q02293+Q04631); assay: Rat protein farnesyltransferase inhibition assay; type: biochemical; details: for fold reduction in potency/affinity for protein farnesyltransferase compared to 1: relative to compound 1
T. cruzi amastigotes = assay: T. cruzi amastigote growth; type: cell-based, Trypanosoma cruzi; details: relative to compound 1
[2] = target: recombinant Tc-L14DM (lanosterol 14α-demethylase) (Trypanosoma cruzi, UniProt Q7Z1V1); assay: Binding to recombinant Tc-L14DM by difference optical spectroscopy
Procedure, shortened: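 Difference optical spectroscopy on recombinant T. cruzi lanosterol 14α-demethylase held at 1.4 μM, with test compound added at 200 nM – 2 uM; binding read from the difference spectra.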

P450 enzymes = details: read-out: inhibition of P450 enzymes; previously reported weak inhibitor; cited from earlier work

Sequence of recombinant Tc-L14DM (lanosterol 14α-demethylase) (Q7Z1V1 whole entry): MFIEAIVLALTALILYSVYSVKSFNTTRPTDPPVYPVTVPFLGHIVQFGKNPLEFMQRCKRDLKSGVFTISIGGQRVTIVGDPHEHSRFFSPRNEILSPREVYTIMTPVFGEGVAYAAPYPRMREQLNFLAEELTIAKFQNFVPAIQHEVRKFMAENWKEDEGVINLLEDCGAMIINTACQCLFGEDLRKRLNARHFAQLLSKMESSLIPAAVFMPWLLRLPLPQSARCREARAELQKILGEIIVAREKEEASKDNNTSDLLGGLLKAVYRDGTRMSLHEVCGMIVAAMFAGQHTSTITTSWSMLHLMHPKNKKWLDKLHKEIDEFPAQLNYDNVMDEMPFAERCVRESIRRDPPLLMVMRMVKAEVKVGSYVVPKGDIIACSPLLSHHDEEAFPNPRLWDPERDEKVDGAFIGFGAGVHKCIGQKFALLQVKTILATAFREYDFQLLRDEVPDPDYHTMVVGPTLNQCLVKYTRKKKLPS

| SMILES | fold reduction in potency/affinity for protein farnesyltransferase compared to 1 [1] | IC50 [1] [nM] | other results |
| --- | --- | --- | --- |
| COC(c1ccc(Cl)cc1)(c1ccc2c(c1)c(-c1cccc(Cl)c1)cc(=O)n2C)c1cncn1C (stereo not shown) [Compound 3] | 100 fold | – | – |
| Cc1c(Cl)cccc1-c1cc(=O)n(C)c2ccc(C(O)(c3ccc(Cl)cc3)c3cncn3C)cc12 (stereo not shown) [Compound 20, 4-(3-Chloro-2-methylphenyl)-6-((4-chlorophenyl)(hydroxy)(1-methyl-1H-imidazol-5-yl)methyl)-1-methylquinolin-2(1H)-one] | – | 796 | – |
| COC(c1ccc(Cl)cc1)(c1ccc2c(c1)c(-c1cccc(Cl)c1C)cc(=O)n2C)c1cncn1C (stereo not shown) [Compound 2] | – | – | fold more potent at killing T. cruzi amastigotes than 1 (T. cruzi amastigotes): about 10 fold |
| COC(c1ccc(Cl)cc1)(c1ccc2c(c1)c(-c1ccccc1)cc(=O)n2C)c1cncn1C (stereo not shown) [Compound 10] | ~ 500 fold | – | – |
| COC(c1ccc(Cl)cc1)(c1ccc2c(c1)c(-c1c(F)cccc1F)cc(=O)n2C)c1cncn1C (stereo not shown) [Compound 16, 4-(2,6-Difluorophenyl)-6-((4-chlorophenyl)(methoxy)(1-methyl-1H-imidazol-5-yl)methyl)-1-methylquinolin-2(1H)-one] | – | – | Kd [2]: < 1400 nM |
| Cn1cncc1[C@@](N)(c1ccc(Cl)cc1)c1ccc2c(c1)c(-c1cccc(Cl)c1)cc(=O)n2C [Compound 1, tipifarnib] | – | – | IC50 (P450 enzymes): > 10000 nM |
| COC(c1ccc(Cl)cc1)(c1ccc2c(c1)c(-c1cc(C)cc(C)c1)cc(=O)n2C)c1cncn1C (stereo not shown) [Compound 17] | ~ 600 fold | – | – |

More lines, main results first:

| fold reduction in potency/affinity for protein farnesyltransferase compared to 1 [1] | IC50 [1] [nM] | SMILES | other results |
| --- | --- | --- | --- |
| – | 30 | CCn1cncc1C(O)(c1ccc(Cl)cc1)c1ccc2c(c1)c(-c1cccc(Cl)c1)cc(=O)n2C (stereo not shown) [Compound 27] | – |
| – | 957 | CNC(c1ccc(Cl)cc1)(c1ccc2c(c1)c(-c1cccc(Cl)c1C)cc(=O)n2C)c1cncn1C (stereo not shown) [Compound 23, 4-(3-chloro-2-methylphenyl)-6-((4-chlorophenyl)(methylamino)(1-methyl-1H-imidazol-5-yl)methyl)-1-methylquinolin-2(1H)-one] | – |
| ~ 1,500 fold | – | CCn1cncc1C(OC)(c1ccc(Cl)cc1)c1ccc2c(c1)c(-c1cccc(Cl)c1)cc(=O)n2C (stereo not shown) [Compound 26] | – |
